One may read the pIC50 as the IC50 on a negative log10 scale, so that one unit is a factor of ten.

A short description of this assay: Inhibition of specific binding of [3H]gabapentin to Gabapentin binding sites located on the alpha-2-delta subunit of calcium channel. The arrangement: species or system Oryctolagus cuniculus. In short, it runs like this: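 [3H]Gabapentin displacement from gabapentin sites on the calcium channel α2δ subunit. IC50 (nM) is the concentration giving half-maximal inhibition of specific radioligand binding.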

pIC50: −log10 of the molar value.

As for `CCCC1CCCC(CN)(CC(=O)O)C1` (configuration not stated), the pIC50 is 5.48.

On to `CC1(C)CCCC(CN)(CC(=O)O)C1` (configuration not stated), for which the pIC50 was 6.06.

`CC1CCCC(CN)(CC(=O)O)C1` (configuration not stated): the pIC50 is < 5.00.

Turning to `C[C@@H]1C[C@H](C)CC(CN)(CC(=O)O)C1` (stereo in doubt; 27), the negative logarithm of the IC50 (pIC50) is 6.85.

As for `CC[C@H]1CC[C@@](CN)(CC(=O)O)CC1`, the pIC50 was 6.15.

Regarding `NCC1(CC(=O)O)CCNCC1`, the negative logarithm of the IC50 (pIC50) is < 5.00.

As to `CC1(C)CCC(CN)(CC(=O)O)CC1`, the pIC50 is 5.88.

Turning to `NC[C@]1(CC(=O)O)CC[C@@H](c2ccccc2)CC1`, the pIC50 was < 5.00.

Turning to `C[C@H]1CC[C@@](CN)(CC(=O)O)CC1`, the pIC50 was 6.36.

With `NCC1(CC(=O)O)CCSCC1`, the pIC50 was 6.41.

For `COC1CCCCC1(CN)CC(=O)O` (configuration not stated), the pIC50 is < 5.00.

Turning to `CCC1CCCC(CN)(CC(=O)O)C1` (configuration not stated), the negative-log IC50 (pIC50) was 6.55.

Regarding `C[C@@H]1C[C@H](C)CC(CN)(CC(=O)O)C1` (stereo in doubt; 28), the pIC50 is < 5.00.

Regarding `NCC1(CC(=O)O)CCOCC1`, the pIC50 is 5.62.

Regarding `C[C@H]1CC[C@](CN)(CC(=O)O)CC1`, the pIC50 is < 5.00.

As for `CC1(C)CC(C)(C)CC(CN)(CC(=O)O)C1`, the pIC50 was < 5.00.

As for `C[C@@H]1CCC[C@@](CN)(CC(=O)O)C1`, the pIC50 is 7.38.

Regarding `NCC1(CC(=O)O)CCCCC1` [GABAPENTIN], the pIC50 was […].

On to `C[C@H]1CCC[C@](CN)(CC(=O)O)C1`, for which the pIC50 is 7.14.

As for `NCC1(CC(=O)O)CCCC(c2ccccc2)C1` (configuration not stated), the pIC50 is < 5.00.

`CC(C)C1CCCC(CN)(CC(=O)O)C1` (configuration not stated): the pIC50 is 5.20.

For `NCC1(CC(=O)O)CCCCC1C1CCCCC1` (configuration not stated), the pIC50 is < 5.00.

For the origin of these results see ChEMBL document CHEMBL1131620, “Identification of novel ligands for the gabapentin binding site on the alpha2delta subunit of a calcium channel and their evaluation as anticonvulsant agents” (J Med Chem, 1998).
